What all share (assay type): functional
Test [1] deals with Meriones unguiculatus. The experiment in a line: Percent reduction of Haemonchus contortus in immunosuppressed jird (Meriones unguiculatus) when CDP administered 0.11 mg/jird orally. Put shortly:
(§1)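 Jirds were immunosuppressed via medicated food; 5 days later each got ~1000 exsheathed infective H. contortus larvae (pre-incubated 1 h in Earle's balanced salt solution) per os. The strain was maintained in sheep. Jirds were randomized by cage (3/group) on day 10 post-inoculation. Compound was suspended in 17% DMSO/83% carboxymethylcellulose and given orally in 0.2 mL, with vehicle-only controls. Worms were recovered after 5 h incubation at 37 °C, fixed in formaldehyde and counted under a dissecting microscope. Percent clearance = (mean control − mean treated)/mean control × 100.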

Test [2] concerns Meriones unguiculatus. The experiment in a line: Percent reduction of Haemonchus contortus in immunosuppressed jird (Meriones unguiculatus) when CDP administered 0.33 mg/jird orally. An outline of the steps:
as §1

The subject of test [3] is Meriones unguiculatus. The experiment in a line: Percent reduction of Haemonchus contortus in immunosuppressed jird (Meriones unguiculatus) when CDP administered 3 mg/jird orally. An outline of the steps: as §1
In test [4] the test system is Meriones unguiculatus. The experiment in a line: Percent reduction of Haemonchus contortus in immunosuppressed jird (Meriones unguiculatus) when CDP administered 1 mg/jird orally. Put shortly:
as §1

The test system of test [5] is Meriones unguiculatus. The experiment in a line: Percent reduction of Haemonchus contortus in immunosuppressed jird (Meriones unguiculatus) when CDP administered 5.75 mg/jird orally. An outline of the steps: as §1
For test [6], the system named is Meriones unguiculatus. Put plainly: Percent reduction of Haemonchus contortus in immunosuppressed jird (Meriones unguiculatus) when CDP administered 2.75 mg/jird orally. An outline of the steps: as §1

Molecules are shown by their SMILES.

On to `CC(C)C[C@H]1C(=O)O[C@H](Cc2ccccc2)C(=O)N(C)[C@@H](CC(C)C)C(=O)O[C@H](C)C(=O)N(C)[C@@H](CC(C)C)C(=O)O[C@H](Cc2ccccc2)C(=O)N(C)[C@@H](CC(C)C)C(=O)O[C@H](C)C(=O)N1C`, for which the Reduction in the test with Meriones unguiculatus [1] came to 100%.

`CC(C)C[C@H]1C(=O)O[C@H](Cc2ccccc2)C(=O)N(C)[C@@H](CC(C)C)C(=O)OC2CCCN(C2=O)[C@@H](CC(C)C)C(=O)O[C@H](Cc2ccccc2)C(=O)N(C)[C@@H](CC(C)C)C(=O)O[C@H](C)C(=O)N1C` (stereo partly specified): the Reduction with Meriones unguiculatus [2] amounted to 75%; in the test on Meriones unguiculatus [3], 99%; with Meriones unguiculatus [4], 89%; in the test with Meriones unguiculatus [1] it was 36%.

As for `CC(C)C[C@H]1C(=O)O[C@H](Cc2ccccc2)C(=O)N(C)[C@@H](CC(C)C)C(=O)O[C@@H]2CCN(C2=O)[C@@H](CC(C)C)C(=O)O[C@H](Cc2ccccc2)C(=O)N(C)[C@@H](CC(C)C)C(=O)O[C@H](C)C(=O)N1C`, the results for the Reduction with Meriones unguiculatus [5] and in the test with Meriones unguiculatus [6] were 89% and 69%, respectively.

For the molecule `CC(C)C[C@H]1C(=O)O[C@H](Cc2ccccc2)C(=O)N(C)[C@@H](CC(C)C)C(=O)OC2CCCCN(C2=O)[C@@H](CC(C)C)C(=O)O[C@H](Cc2ccccc2)C(=O)N(C)[C@@H](CC(C)C)C(=O)O[C@H](C)C(=O)N1C` (stereo partly specified), the Reduction in the test with Meriones unguiculatus [2] is 99%; in the test with Meriones unguiculatus [3] it was 100%; in the test with Meriones unguiculatus [4], 100%; in the test on Meriones unguiculatus [1] it was 91%.
